Reference: ChEMBL document CHEMBL1149790, “Synthesis of some novel thiourea derivatives obtained from 5-[(4-aminophenoxy)methyl]-4-alkyl/aryl-2,4-dihydro-3H-1,2,4-triazole-3-thiones and evaluation as antiviral/anti-HIV and anti-tuberculosis agents” (Eur J Med Chem, 2008)
≈ marks a conversion by molar mass, not a printed value.

What was measured:
[1] = test system: Human immunodeficiency virus 1; assay: Antiviral activity against HIV1 3B in human MT4 cells assessed as protection against virus-induced cytopathogenicity by MTT assay; type: functional, organism-based; parameters: Activity: concentration or dose not given beside the values; settings: for IC50: Human immunodeficiency virus 1, 3B, MT4
Procedure, shortened: (§1)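 MT-4 cells at 6 × 10⁵ cells/ml infected with HIV-1 IIIB or HIV-2 ROD at 100–300 CCID50; compounds in serial five-fold dilutions, triplicate mock- and virus-infected wells. MTT viability read at 540 and 690 nm after 5 days, median OD of three wells; EC50 = 50% protection from viral cytopathic effect.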

[2] = test system: Human immunodeficiency virus 2; assay: Antiviral activity against HIV2 ROD in human MT4 cells assessed as protection against virus-induced cytopathogenicity by MTT assay; type: functional, organism-based; parameters: Activity: concentration or dose not given beside the values; settings: for IC50: Human immunodeficiency virus 2, ROD, MT4; procedure, shortened: as §1
[3] = Cytotoxicity against human MT4 cells by MTT assay; type: cell-based
Procedure, shortened: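 Mock-infected MT-4 cells (6 × 10⁵ cells/ml) with serial five-fold compound dilutions in triplicate; MTT reduction read at 540 and 690 nm after 5 days, median OD of three wells; CC50 = concentration reducing OD540 of mock-infected control by 50%.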

[4] = Cytotoxicity against human HeLa cells; type: cell-based
Procedure, shortened: (§2)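 Uninfected cell cultures exposed to test compounds alongside antiviral assays; minimum cytotoxic concentration (MCC) = concentration causing a microscopically detectable alteration of cell morphology.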

[5] = test system: Vesicular stomatitis virus; assay: Antiviral activity against vesicular stomatitis virus in human HeLa cells assessed as inhibition of virus-induced cytopathogenicity; type: functional
Procedure, shortened: (§3)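 Confluent cell monolayers (E6SM, HEL, HeLa or Vero, per line) inoculated with 100 CCID50 virus; 1 h adsorption, residual virus removed, then incubated with compound at 400, 200, 100 … µg/ml. Cytopathicity scored once complete in untreated virus controls; MIC = concentration inhibiting virus-induced cytopathicity.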

[6] = test system: Coxsackievirus B4; assay: Antiviral activity against Coxsackie virus B4 in human HeLa cells assessed as inhibition of virus-induced cytopathogenicity; type: functional; settings: Enterovirus B; procedure, shortened: as §3
[7] = test system: Respiratory syncytial virus; assay: Antiviral activity against respiratory syncytial virus in human HeLa cells assessed as inhibition of virus-induced cytopathogenicity; type: functional; procedure, shortened: as §3
[8] = Cytotoxicity against human E6SM cells; type: cell-based; settings: E6SM cells; procedure, shortened: as §2
[9] = Cytotoxicity against human HEL cells assessed as alteration of cell morphology; type: cell-based; procedure, shortened: as §2
[10] = test system: Human alphaherpesvirus 1; assay: Antiviral activity against HSV1 KOS in human E6SM cells assessed as reduction of virus-induced cytopathogenicity; type: functional; settings: Human alphaherpesvirus 1, KOS; procedure, shortened: as §3
[11] = test system: Human alphaherpesvirus 1; assay: Antiviral activity against HSV1 KOS in human HEL cells assessed as reduction of virus-induced cytopathogenicity; type: functional; settings: Human alphaherpesvirus 1, KOS; procedure, shortened: as §3
[12] = test system: Human alphaherpesvirus 2; assay: Antiviral activity against HSV2 G in human E6SM cells assessed as reduction of virus-induced cytopathogenicity; type: functional; settings: Human alphaherpesvirus 2, G; procedure, shortened: as §3
[13] = test system: Human alphaherpesvirus 2; assay: Antiviral activity against HSV2 G in human HEL cells assessed as reduction of virus-induced cytopathogenicity; type: functional; settings: Human alphaherpesvirus 2, G; procedure, shortened: as §3
[14] = test system: Vesicular stomatitis virus; assay: Antiviral activity against in Vesicular stomatitis virus in human E6SM cells assessed as reduction of virus-induced cytopathogenicity; type: functional; procedure, shortened: as §3
[15] = test system: Vesicular stomatitis virus; assay: Antiviral activity against in Vesicular stomatitis virus in human HEL cells assessed as reduction of virus-induced cytopathogenicity; type: functional; procedure, shortened: as §3
[16] = test system: Human alphaherpesvirus 1; assay: Antiviral activity against thymidine kinase deficient and acyclovir resistant HSV1 KOS in human E6SM cells assessed as reduction of virus-induced cytopathogenicity; type: functional; settings: Human alphaherpesvirus 1, KOS; procedure, shortened: as §3
[17] = test system: Human alphaherpesvirus 1; assay: Antiviral activity against thymidine kinase deficient and acyclovir resistant HSV1 KOS in human HEL cells assessed as reduction of virus-induced cytopathogenicity; type: functional; settings: Human alphaherpesvirus 1, KOS; procedure, shortened: as §3
[18] = test system: Vero; assay: Cytotoxicity against african green monkey Vero cells; type: cell-based; settings: chlorocebus sabaeus; procedure, shortened: as §2
[19] = test system: Coxsackievirus B4; assay: Antiviral activity against Coxsackie virus B4 in african green monkey Vero cells assessed as reduction of virus-induced cytopathogenicity; type: functional; settings: Enterovirus B; procedure, shortened: as §3
[20] = test system: Punta Toro virus; assay: Antiviral activity against Punta Toro virus in african green monkey Vero cells assessed as reduction of virus-induced cytopathogenicity; type: functional; procedure, shortened: as §3
[21] = test system: Human respirovirus 3; assay: Antiviral activity against Parainfluenza 3 virus in african green monkey Vero cells assessed as reduction of virus-induced cytopathogenicity; type: functional; procedure, shortened: as §3
[22] = test system: Mammalian orthoreovirus 1; assay: Antiviral activity against Reo virus 1 in african green monkey Vero cells assessed as reduction of virus-induced cytopathogenicity; type: functional; procedure, shortened: as §3
[23] = test system: Sindbis virus; assay: Antiviral activity against Sindbis virus in african green monkey Vero cells assessed as reduction of virus-induced cytopathogenicity; type: functional; procedure, shortened: as §3

| SMILES | Activity [1] [%] | IC50 [1] [µg/mL] | Activity [2] [%] | IC50 [2] [µg/mL] | CC50 [3] [µg/mL] | MCC [4] [µg/mL] | MIC [5] [µg/mL] | MIC [6] [µg/mL] | MIC [7] [µg/mL] | MCC [8] [µg/mL] | MCC [9] [µg/mL] | MIC [10] [µg/mL] | MIC [11] [µg/mL] | MIC [12] [µg/mL] | MIC [13] [µg/mL] | MIC [14] [µg/mL] | MIC [15] [µg/mL] | MIC [16] [µg/mL] | MIC [17] [µg/mL] | Activity [18] | also measured |
| --- | --- | --- | --- | --- | --- | --- | --- | --- | --- | --- | --- | --- | --- | --- | --- | --- | --- | --- | --- | --- | --- |
| C=CCNC(=S)Nc1ccc(-c2nnc(SCc3ccc(Cl)cc3Cl)n2C)cc1 | 0.5 | > 116 | 5 | > 116 | 116 (≈ 250 µM) | 400 | > 80 | > 80 | > 80 | 80 | 80 | > 16 | > 16 | > 16 | > 16 | > 16 | > 16 | > 16 | > 16 | 80 µg/mL | MIC [19]: > 16 µg/mL; MIC [20]: > 16 µg/mL; MIC [21]: > 16 µg/mL; MIC [22]: > 16 µg/mL; MIC [23]: > 16 µg/mL |
| CCCCCCNC(=S)Nc1ccc(-c2n[nH]c(=S)n2C)cc1 | 8 | > 8.82 | 0 | > 8.82 | 8.82 (≈ 25.2 µM) | 80 | > 16 | > 16 | > 16 | 400 | 400 | 48 (≈ 137 µM) | 48 (≈ 137 µM) | 48 (≈ 137 µM) | 48 (≈ 137 µM) | > 80 | > 80 | 48 (≈ 137 µM) | 48 (≈ 137 µM) | 80 µg/mL | MIC [19]: > 16 µg/mL; MIC [20]: > 16 µg/mL; MIC [21]: > 16 µg/mL; MIC [22]: > 16 µg/mL; MIC [23]: > 16 µg/mL |
| C=CCn1c(-c2ccc(NC(=S)Nc3ccccc3)cc2)n[nH]c1=S | 30.5 | > 19.4 | 0 | > 19.4 | 19.4 (≈ 52.8 µM) | 400 | > 80 | > 80 | > 80 | 80 | 80 | > 16 | > 16 | > 16 | > 16 | > 16 | > 16 | > 16 | > 16 | 80 µg/mL | MIC [19]: > 16 µg/mL; MIC [20]: > 16 µg/mL; MIC [21]: > 16 µg/mL; MIC [22]: > 16 µg/mL; MIC [23]: > 16 µg/mL |
| C=CCNC(=S)Nc1ccc(-c2n[nH]c(=S)n2CCCCCC)cc1 | 4 | > 10.1 | 0 | > 10.1 | 10.1 (≈ 26.8 µM) | 80 | > 16 | > 16 | > 16 | 80 | 80 | > 16 | > 16 | > 16 | > 16 | > 16 | > 16 | > 16 | > 16 | >= 16 ug ml-1 | MIC [19]: > 16 µg/mL; MIC [20]: > 16 µg/mL; MIC [21]: > 16 µg/mL; MIC [22]: > 16 µg/mL; MIC [23]: > 16 µg/mL |
| C=CCNC(=S)Nc1ccc(-c2n[nH]c(=S)n2CC)cc1 | 8.5 | > 57 | 0 | > 57 | 57 (≈ 178 µM) | 400 | > 80 | > 80 | > 80 | 400 | 400 | 240 (≈ 751 µM) | 240 (≈ 751 µM) | 240 (≈ 751 µM) | 240 (≈ 751 µM) | > 80 | > 80 | 240 (≈ 751 µM) | 240 (≈ 751 µM) | >= 80 ug ml-1 | MIC [19]: > 80 µg/mL; MIC [20]: 80 µg/mL (≈ 250 µM); MIC [21]: > 80 µg/mL; MIC [22]: > 80 µg/mL; MIC [23]: > 80 µg/mL |
| CCNC(=S)Nc1ccc(-c2n[nH]c(=S)n2C)cc1 | 3 | > 82.4 | 0 | > 82.4 | 82.4 (≈ 281 µM) | 400 | > 80 | > 80 | > 80 | ≥ 400 | ≥ 400 | 240 (≈ 818 µM) | 240 (≈ 818 µM) | 240 (≈ 818 µM) | 240 (≈ 818 µM) | > 400 | > 400 | 240 (≈ 818 µM) | 240 (≈ 818 µM) | 400 µg/mL | MIC [19]: > 80 µg/mL; MIC [20]: > 80 µg/mL; MIC [21]: > 80 µg/mL; MIC [22]: > 80 µg/mL; MIC [23]: > 80 µg/mL |
